The source of these data is ChEMBL document CHEMBL1828624, “Synthesis and antioxidant activity of oxazolyl/thiazolylsulfonylmethyl pyrazoles and isoxazoles” (Eur J Med Chem, 2011).

Common to all, as to format: functional
Assay [1] concerns Radical scavenging activity. The experiment in a line: Antioxidant activity assessed as DPPH free radical scavenging activity at 50 ug/ml after 30 mins by spectrophotometric analysis relative to control. In a few lines: (§1)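 Compounds in methanol at […] were mixed with 0.004% (w/v) methanolic DPPH. After 30 min at room temperature, absorbance was read at 517 nm against a blank. Percent inhibition was calculated from control (all reagents minus compound) and sample absorbances. Run in triplicate.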

Assay [2] deals with Radical scavenging activity. The experiment in a line: Antioxidant activity assessed as DPPH free radical scavenging activity at 75 ug/ml after 30 mins by spectrophotometric analysis relative to control. In a few lines:
as §1
On the technique in general: The DPPH test is a chemical assay of radical scavenging.

The subject of assay [3] is Radical scavenging activity. The experiment in a line: Antioxidant activity assessed as DPPH free radical scavenging activity at 100 ug/ml after 30 mins by spectrophotometric analysis relative to control. In a few lines: as §1
Assay [4] concerns Radical scavenging activity. The experiment in a line: Antioxidant activity assessed as DPPH free radical scavenging activity after 30 mins by spectrophotometric analysis. In a few lines: as §1
A short description of assay [5]: Antioxidant activity assessed as nitric oxide scavenging activity at 50 ug/ml after 150 mins by Griess method relative to control. In a few lines:
(§2)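 NO was generated from sodium nitroprusside (10 mM) in phosphate buffer saline (0.2 M, pH 7.4). Compounds were added at […] and incubated 150 min at 25 °C. Percent scavenging was calculated from control (all reagents minus compound) and sample absorbances. Run in triplicate.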

Assay [6] can be described thus: Antioxidant activity assessed as nitric oxide scavenging activity at 75 ug/ml after 150 mins by Griess method relative to control. In a few lines:
as §2

The nature of assay [7]: Antioxidant activity assessed as nitric oxide scavenging activity at 100 ug/ml after 150 mins by Griess method relative to control. The gist of the method: as §2
Assay [8] can be described thus: Antioxidant activity assessed as hydrogen peroxide scavenging activity at 50 ug/ml relative to control.
The nature of assay [9]: Antioxidant activity assessed as hydrogen peroxide scavenging activity at 75 ug/ml relative to control.
Assay [10] can be described thus: Antioxidant activity assessed as hydrogen peroxide scavenging activity at 100 ug/ml relative to control.

The term inhibition denotes the change of the read-out against control, counted positive when it falls. Broadly, the IC50 is the midpoint of a concentration-inhibition curve.

Each structure is given as a SMILES string. ≈ marks a conversion by molar mass, not a printed value. Calls of active or inactive are those of the source. The rule behind the calls is not given here.

In the case of `COc1ccc(-c2nn(-c3ccccc3)c(-c3ccc(C)cc3)c2S(=O)(=O)CC2=NCCS2)cc1`, the inhibition entry in assay [1], in assay [2] and in assay [3] was “inactive” each time. Further, the IC50 entry in [4] is “Not Active”. Besides, the result in assay [5], in assay [6], in assay [7], in assay [8], in [9] and in assay [10] was inactive.
As to `O=S(=O)(CC1=NCCS1)C1=NNCC1c1ccc(Cl)cc1` (stereo not given), the inhibition entry in assay [1], in [2] and in assay [3] was “inactive” in each case. In [4], the IC50 entry was “Not Active”. The outcome in assay [5], in assay [6], in assay [7], in assay [8], in assay [9] and in [10] was inactive.
On to `O=S(=O)(CC1=NCCO1)C1C(c2ccc(Cl)cc2)=NOC1c1ccc(Cl)cc1` (stereo not given), for which the inhibition result in assay [1], in assay [2] and in assay [3] was “inactive” in each case. The IC50 entry in assay [4] is on record as “Not Active”. The outcome in assay [5], in assay [6], in assay [7], in assay [8], in [9] and in assay [10] was inactive.
Turning to `COc1ccc(-c2noc(-c3ccc(C)cc3)c2S(=O)(=O)CC2=NCCO2)cc1`, the inhibition in assay [1] was determined as 72.9%; in assay [2], 75.8%; in assay [3], 79.7%. The 50% inhibitory concentration (IC50) in [4] came to 62.76 mg/L (≈ 152 µM). Further, the Activity came to 68.8% in [5]; 73% in assay [6]; 76.2% in [7]; 70% in assay [8]; 72% in assay [9]; 77.1% in [10].
Turning to `O=S(=O)(CC1=NCCS1)c1c(-c2ccccc2)noc1-c1ccccc1`, the inhibition result in [1], in assay [2] and in assay [3] was “inactive” in each case. The IC50 result in assay [4] is recorded as “Not Active”. Further, the outcome in [5], in assay [6], in [7], in [8], in [9] and in assay [10] was inactive.
In the case of `O=S(=O)(CC1=NCCS1)C1C(c2ccc(Cl)cc2)=NN(c2ccccc2)C1c1ccc(Cl)cc1` (stereo not given), the inhibition entry in assay [1], in assay [2] and in assay [3] was “inactive” each time. In addition, in [4], the IC50 entry was “Not Active”. The result in assay [5], in [6], in assay [7], in assay [8], in [9] and in assay [10] was inactive.
`O=S(=O)(CC1=NCCS1)c1c(-c2ccc(Cl)cc2)noc1-c1ccc(Cl)cc1`: the inhibition entry in assay [1], in [2] and in [3] was “inactive” each time. The IC50 entry in [4] was “Not Active”. For the same molecule, the outcome in assay [5], in assay [6], in assay [7], in assay [8], in assay [9] and in assay [10] was inactive.
On to `O=S(=O)(CC1=NCCO1)C1C(c2ccccc2)=NOC1c1ccccc1` (stereo not given), for which the inhibition in [1] is 49.4%; in assay [2] it was 55.2%; in assay [3] it was 57.9%. Further, in assay [4], the IC50 stood at 86.31 mg/L (≈ 233 µM). The Activity in assay [5] came out at 53.9%; in assay [6], 57.2%; in [7], 62.8%; in assay [8], 51.7%; in assay [9], 53.3%; in [10], 56.6%.
Regarding `COc1ccc(-c2nn(-c3ccccc3)c(-c3ccc(C)cc3)c2S(=O)(=O)CC2=NCCO2)cc1`, the inhibition in assay [1] turned out to be 65.5%; in assay [2], 67.6%; in [3] it was 70.3%. Besides, the IC50 in [4] turned out to be 71.07 mg/L (≈ 146 µM). The Activity in [5] is 61.6%; in [6] it was 66.6%; in assay [7], 68.2%; in [8], 67.6%; in assay [9] it was 68.7%; in assay [10], 72.5%.
With `Cc1ccc(C2CNN=C2S(=O)(=O)CC2=NCCO2)cc1` (stereo not given), the inhibition in [1] came out at 38.7%; in assay [2], 43.6%; in assay [3], 49.8%. The IC50 in assay [4] stood at 100.44 mg/L (≈ 327 µM). Moreover, the Activity in assay [5] is 45.9%; in assay [6], 49.7%; in assay [7], 51.4%; in [8], 41.3%; in [9] it was 42.1%; in [10] it was 46.8%.
`O=S(=O)(CC1=NCCO1)c1n[nH]cc1-c1ccc(Cl)cc1`: the inhibition entry in assay [1], in assay [2] and in assay [3] was “inactive” each time. Moreover, in [4], the IC50 result is on record as “Not Active”. Also, the outcome in assay [5], in assay [6], in [7], in assay [8], in assay [9] and in assay [10] was inactive.
For the molecule `COc1ccc(C2=NN(c3ccccc3)C(c3ccc(C)cc3)C2S(=O)(=O)CC2=NCCO2)cc1` (stereo not given), the inhibition came to 64.4% in assay [1], 70.2% in assay [2] and 73.8% in assay [3]. Moreover, the IC50 in assay [4] is 67.74 mg/L (≈ 138 µM). In addition, the Activity in [5] is 59.1%; in assay [6], 64.9%; in assay [7], 70.5%; in assay [8] it was 62.5%; in [9], 64.3%; in assay [10], 67.7%.
Take `COc1ccc(C2=NN(c3ccccc3)C(c3ccc(C)cc3)C2S(=O)(=O)CC2=NCCS2)cc1` (stereo not given): the inhibition in [1] was 37.5%; in assay [2], 45.8%; in [3], 51.5%. For the same molecule, the IC50 in [4] was found to be 97.04 mg/L (≈ 192 µM). Moreover, the Activity in assay [5] came to 39.4%; in assay [6], 44.9%; in assay [7], 50.7%; in [8] it was 42.6%; in assay [9], 43.9%; in [10], 47.9%.
Consider `Cc1ccc(C2CNN=C2S(=O)(=O)CC2=NCCS2)cc1` (stereo not given), for which the inhibition turned out to be 40.9% in [1], 44% in [2] and 48.2% in assay [3]. Besides, in assay [4], the IC50 turned out to be 103.73 mg/L (≈ 321 µM). The Activity in assay [5] is 43.1%; in [6], 48.6%; in [7] it was 52.1%; in assay [8], 39.8%; in assay [9], 42.2%; in [10] it was 45%.
